# Reference: ChEMBL document CHEMBL1132335, “Discovery and synthesis of (S)-3-[2-(3,4-dimethoxyphenyl)ethoxy]-2- (4,6-dimethylpyrimidin-2-yloxy)-3,3-diphenylpropionic acid (LU 302872), a novel orally active mixed ET(A)/ET(B) receptor antagonist” (J Med Chem, 1999)
# Assays:
# [1] = target: T1, Endothelin receptor, ET-A/ET-B (Homo sapiens) (UniProt P24530+P25101); test: Selectivity for Endothelin A receptor compared to Endothelin B receptor.; format: protein assay
# Rattus norvegicus [2] = test: Percent reduction of big ET-induced blood pressure increase in drug treated rats with LU 135252 and 10 mg/Kg of compound given perorally was reported as (AUD 30 min) in mmHg(min); format: functional
# Summary of the method: (§1)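 Male Sprague–Dawley rats dosed 10 mg/kg p.o.; urethane anesthesia (1.6 g/kg i.p.), tracheotomy 90 min later, carotid artery cannulated for blood pressure, jugular vein for agonist. Big ET-1 20 µg/kg i.v. at 120 min post-dose; pressure recorded over 30 min as area under the data (AUD30min), compared with control; mean ± SEM.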
# Rattus norvegicus [3] = test: Inhibition of big ET-induced blood pressure increase in drug treated rats with LU 135252 and 10 mg/Kg of compound given perorally was reported as (AUD 30 min) in mmHg(min); format: functional; summary of the method: as §1
# Endothelin-1 receptor = target: T2, Endothelin-1 receptor (Homo sapiens, UniProt P25101); test: Inhibition of [125I]-ET-1 (ETA assay) binding to human cloned Endothelin A receptor in CHO cells; format: cell-based
# T2 sequence (P25101 whole entry): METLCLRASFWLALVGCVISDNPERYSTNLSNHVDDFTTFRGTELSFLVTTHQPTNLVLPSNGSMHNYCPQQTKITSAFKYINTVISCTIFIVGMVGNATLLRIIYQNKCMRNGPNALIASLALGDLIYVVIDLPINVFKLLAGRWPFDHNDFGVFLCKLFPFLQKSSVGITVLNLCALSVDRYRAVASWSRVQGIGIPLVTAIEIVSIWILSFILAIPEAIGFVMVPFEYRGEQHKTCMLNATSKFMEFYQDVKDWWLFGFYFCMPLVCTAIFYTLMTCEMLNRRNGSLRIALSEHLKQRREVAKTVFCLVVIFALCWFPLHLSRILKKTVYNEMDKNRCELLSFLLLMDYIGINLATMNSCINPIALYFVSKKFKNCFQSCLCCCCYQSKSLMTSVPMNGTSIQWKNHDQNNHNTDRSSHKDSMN
# Summary of the method: (§2)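 CHO cells stably expressing human ETA or ETB receptor; 10–50 µg membrane protein incubated 30 min at 25 °C in 50 mM Tris-HCl pH 7.4, 5 mM MnCl2, 40 µg/mL bacitracin, 0.2% BSA, with 25 pM [125I]ET-1 (ETA) or 25 pM [125I]ET-3 (ETB). Nonspecific binding with 0.1 µM ET-1; filtration, scintillation counting. Triplicate, repeated at least once; Ki by Cheng–Prusoff or nonlinear regression, ±SE.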
# [4] = target: T3, Endothelin receptor type B (Homo sapiens, UniProt P24530); test: Inhibition of [125I]ET-3 (ETB assay) binding to human cloned Endothelin B receptor in CHO cells; format: cell-based; summary of the method: as §2
# T3 sequence (P24530 whole entry): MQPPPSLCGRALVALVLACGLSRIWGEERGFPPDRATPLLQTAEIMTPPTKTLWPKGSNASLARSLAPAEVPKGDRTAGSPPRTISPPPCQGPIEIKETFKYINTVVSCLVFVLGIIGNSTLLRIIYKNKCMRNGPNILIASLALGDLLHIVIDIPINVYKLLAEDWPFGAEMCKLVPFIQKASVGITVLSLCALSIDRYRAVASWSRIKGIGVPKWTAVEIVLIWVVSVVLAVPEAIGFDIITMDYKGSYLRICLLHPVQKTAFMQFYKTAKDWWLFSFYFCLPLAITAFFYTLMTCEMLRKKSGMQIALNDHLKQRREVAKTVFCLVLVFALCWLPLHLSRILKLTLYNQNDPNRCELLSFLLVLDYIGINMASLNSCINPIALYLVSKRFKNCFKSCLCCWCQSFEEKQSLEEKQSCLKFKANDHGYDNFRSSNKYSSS
# [5] = target: T1, Endothelin receptor, ET-A/ET-B (Homo sapiens); test: Compound was tested for %inhibition of big ET-induced bronchospasm in guinea pigs with LU 135252 and balanced ETA/B receptor antagonists at 10 mg/kg oral dose was reported as (AUD 30 min) in mL(min); conditions: Cavia porcellus
# [6] = target: T1, Endothelin receptor, ET-A/ET-B (Homo sapiens); test: Compound was tested for inhibition of big ET-induced bronchospasm in drug treated guinea pigs with LU 135252 and balanced ETA/B receptor antagonists at 10 mg/kg oral dose was reported as (AUD 30 min) in mL(min); conditions: Cavia porcellus
# Rattus norvegicus [7] = test: Inhibition of big ET-induced blood pressure increase in drug treated rats with 10 mg/Kg of compound given perorally was reported as (AUD 30 min) in mmHg(min); format: functional; summary of the method: as §1
# [8] = target: T1, Endothelin receptor, ET-A/ET-B (Homo sapiens); conditions: Rattus norvegicus; 30 mg/kg
# [9] = target: T1, Endothelin receptor, ET-A/ET-B (Homo sapiens); conditions: Rattus norvegicus; 10 mg/kg
# [10] = target: T4, Endothelin receptor (Rattus norvegicus) (UniProt P26684+P21451); conditions: Blood, 10 mg/kg
# [11] = target: T4, Endothelin receptor (Rattus norvegicus); conditions: Blood, 10 mg/kg; remark: listed apart in the source
# T4 sequence (P21451 whole entry, looked up): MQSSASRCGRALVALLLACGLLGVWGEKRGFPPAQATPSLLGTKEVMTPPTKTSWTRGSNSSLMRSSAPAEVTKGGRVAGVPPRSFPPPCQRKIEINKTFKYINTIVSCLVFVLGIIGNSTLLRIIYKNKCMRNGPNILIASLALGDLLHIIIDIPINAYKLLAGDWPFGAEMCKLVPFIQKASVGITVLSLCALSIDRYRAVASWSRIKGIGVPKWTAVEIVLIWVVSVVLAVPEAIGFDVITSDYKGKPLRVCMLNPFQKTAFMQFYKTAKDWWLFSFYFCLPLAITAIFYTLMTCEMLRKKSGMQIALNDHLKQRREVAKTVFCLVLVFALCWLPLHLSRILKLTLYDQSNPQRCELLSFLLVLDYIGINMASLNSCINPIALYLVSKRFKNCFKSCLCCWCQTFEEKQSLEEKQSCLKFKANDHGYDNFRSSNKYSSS
# T4 sequence (P26684 whole entry, looked up): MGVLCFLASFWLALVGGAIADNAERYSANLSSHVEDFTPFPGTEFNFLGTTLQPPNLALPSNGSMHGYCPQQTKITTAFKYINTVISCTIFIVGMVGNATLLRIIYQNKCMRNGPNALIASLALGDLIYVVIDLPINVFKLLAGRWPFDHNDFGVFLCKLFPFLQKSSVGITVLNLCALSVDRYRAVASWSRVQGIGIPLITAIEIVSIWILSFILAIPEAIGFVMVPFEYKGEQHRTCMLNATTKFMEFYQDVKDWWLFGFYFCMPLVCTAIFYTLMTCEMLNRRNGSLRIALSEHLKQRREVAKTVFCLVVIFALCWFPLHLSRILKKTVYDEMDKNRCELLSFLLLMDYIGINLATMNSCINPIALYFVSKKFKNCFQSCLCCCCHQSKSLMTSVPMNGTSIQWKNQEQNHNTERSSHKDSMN
SMILES,Ratio [1],Ki (Endothelin-1 receptor),Ki [4],further results
CCOc1ccc(CCOC(c2ccccc2)(c2ccccc2)C(Oc2nc(C)cc(C)n2)C(=O)O)cc1OC (stereo not drawn),8,3.13 nM,25.1 nM,BP increase (Rattus norvegicus [2]): 68%; BP increase (Rattus norvegicus [3]): 475 mmHg
Cc1ccc(CCCOC(c2ccccc2)(c2ccccc2)C(Oc2nc(C)cc(C)n2)C(=O)O)cc1 (stereo not drawn),,23 nM,170 nM,
COc1cc(CCOC(c2ccccc2)(c2ccccc2)C(Oc2nc(C)cc(C)n2)C(=O)O)cc(OC)c1OC (stereo not drawn),2.3,1.38 nM,3.21 nM,BP increase (Rattus norvegicus [2]): 25%; BP increase (Rattus norvegicus [3]): 1123 mmHg
COc1cc(/C=C/COC(c2ccccc2)(c2ccccc2)C(Oc2nc(C)cc(C)n2)C(=O)O)cc(OC)c1OC (stereo not drawn),0.4,48 nM,20 nM,
COc1ccc(CCOC(c2ccccc2)(c2ccccc2)C(Oc2nc(C)cc(OC)n2)C(=O)O)cc1 (stereo not drawn),11.8,1.95 nM,,
CCc1ccc(C(OCCc2ccc(OC)cc2)(c2ccc(CC)cc2)C(Oc2nc(C)cc(OC)n2)C(=O)O)cc1 (stereo not drawn),1,155 nM,160 nM,
COc1ccc(CCOC(c2ccccc2)(c2ccccc2)C(Oc2nc(C)cc(C)n2)C(=O)O)cc1OC (stereo not drawn),2,,,Reduction in respiratory volume [5]: 67%; BP increase (Rattus norvegicus [2]): 58%; Reduction in respiratory volume [6]: 71 mL; BP increase (Rattus norvegicus [3]): 641 mmHg
COc1cc(C)nc(OC(C(=O)O)C(OCCc2ccc(OC)c(OC)c2)(c2ccc(Cl)cc2)c2ccc(Cl)cc2)n1 (stereo not drawn),0.6,,,
Cc1ccc(CCOC(c2ccccc2)(c2ccccc2)C(Oc2nc(C)cc(C)n2)C(=O)O)cc1 (stereo not drawn),,32.5 nM,55 nM,
COc1ccc(CCOC(c2ccccc2)(c2ccccc2)[C@H](Oc2nc(C)cc(C)n2)C(=O)O)cc1OC [FELOPRENTAN],2.2,2.15 nM,4.75 nM,Reduction in respiratory volume [5]: 79%; BP increase (Rattus norvegicus [2]): 61%; Reduction in respiratory volume [6]: 46 mL; BP increase (Rattus norvegicus [3]): 583 mmHg
COc1ccc(CCOC(c2ccccc2)(c2ccccc2)C(Oc2nc(C)cc(C)n2)C(=O)O)cc1 (stereo not drawn),4,,24.2 nM,BP increase (Rattus norvegicus [2]): 33%; BP increase (Rattus norvegicus [3]): 976 mmHg
Cc1ccc(/C=C/COC(c2ccccc2)(c2ccccc2)C(Oc2nc(C)cc(C)n2)C(=O)O)cc1 (stereo not drawn),,32 nM,320 nM,
COc1ccc(CCOC(c2ccc(C)cc2)(c2ccc(C)cc2)C(Oc2nc(OC)c3c(n2)OCC3)C(=O)O)cc1 (stereo not drawn),0.7,105 nM,71.2 nM,
Cc1cc(C)nc(OC(C(=O)O)C(OCCc2ccc(Cl)cc2)(c2ccccc2)c2ccccc2)n1 (stereo not drawn),4.7,,94.1 nM,
COc1cc(OC)nc(O[C@H](C(=O)O)C(OC)(c2ccccc2)c2ccccc2)n1 [DARUSENTAN],,,,BP increase (Rattus norvegicus [7]): 636 mmHg; Reduction in respiratory volume [8]: 172 mL; Reduction in respiratory volume [9]: 19 mL
COc1ccc(COC(c2ccccc2)(c2ccccc2)C(Oc2nc(C)cc(C)n2)C(=O)O)cc1OC (stereo not drawn),31,2 nM,63 nM,
Cc1cc(C)nc(OC(C(=O)O)C(OCCc2ccc(O)cc2)(c2ccccc2)c2ccccc2)n1 (stereo not drawn),4.7,3.48 nM,16.2 nM,
COc1ccc(OC(c2ccccc2)(c2ccccc2)C(Oc2nc(C)cc(C)n2)C(=O)O)cc1OC (stereo not drawn),125,0.48 nM,60 nM,
CCc1ccc(C(OCCc2ccc(OC)cc2)(c2ccc(CC)cc2)C(Oc2nc(C)cc(C)n2)C(=O)O)cc1 (stereo not drawn),0.8,250 nM,195 nM,
COc1cc(CCOC(c2ccccc2)(c2ccccc2)C(Oc2nc(C)cc(C)n2)C(=O)O)ccc1OCC(=O)O (stereo not drawn),12,1.92 nM,24 nM,BP increase (Rattus norvegicus [2]): 14%; BP increase (Rattus norvegicus [3]): 1294 mmHg
Cc1cc(C)nc(OC(C(=O)O)C(OCCc2ccccc2)(c2ccccc2)c2ccccc2)n1 (stereo not drawn),9.2,25 nM,230 nM,
COc1ccccc1Oc1c(NS(=O)(=O)c2ccc(C(C)(C)C)cc2)nc(-c2ncccn2)nc1OCCO,,,,BP increase [10]: 7%; BP increase [11]: 1400 AUD30min
COc1ccc(CCOC(c2ccc(Cl)cc2)(c2ccc(Cl)cc2)C(Oc2nc3c(c(OC)n2)CCC3)C(=O)O)cc1OC (stereo not drawn),0.7,290 nM,215 nM,
Cc1cc(C)nc(OC(C(=O)O)C(OCCc2ccc(C(=O)O)cc2)(c2ccccc2)c2ccccc2)n1 (stereo not drawn),77,1.5 nM,115 nM,
COc1cc(C)nc(OC(C(=O)O)C(OCCc2ccc(OC)c(OC)c2)(c2ccccc2)c2ccccc2)n1 (stereo not drawn),6.2,2.37 nM,14.7 nM,
CCc1ccc(C(OCCc2ccc(OC)c(OC)c2)(c2ccc(CC)cc2)C(Oc2nc(C)cc(OC)n2)C(=O)O)cc1 (stereo not drawn),1,39.3 nM,40 nM,
